What was measured:
Assay type in all cases: functional
SK-MEL-28 = assay: Cytotoxicity against human SK-MEL-28 cells incubated for 48 hrs by sulforhodamine B assay; conditions: SK-MEL-28, 48 h
HOP-62 [1] = assay: Cytotoxicity against human HOP62 cells assessed as cell growth at 1 uM incubated for 48 hrs by sulforhodamine B assay relative to control; conditions: HOP-62, 48 h, read-out: Activity
SK-MEL-2 = assay: Cytotoxicity against human SK-MEL-2 cells assessed as cell growth at 0.1 uM incubated for 48 hrs by sulforhodamine B assay relative to control; conditions: SK-MEL-2, 48 h, read-out: Activity
M14 = assay: Cytotoxicity against human M14 cells assessed as cell growth at 0.1 uM incubated for 48 hrs by sulforhodamine B assay relative to control; conditions: M14, 48 h, read-out: Activity
KM12 [2] = assay: Cytotoxicity against human KM12 cells incubated for 48 hrs by sulforhodamine B assay; conditions: KM12, 48 h
RXF 393 = assay: Cytotoxicity against human RXF393 cells assessed as cell growth at 0.1 uM incubated for 48 hrs by sulforhodamine B assay relative to control; conditions: RXF 393, 48 h, read-out: Activity
A498 = assay: Cytotoxicity against human A498 cells incubated for 48 hrs by sulforhodamine B assay; conditions: A498, 48 h
SNB-75 = assay: Cytotoxicity against human SNB75 cells assessed as cell growth at 10 uM incubated for 48 hrs by sulforhodamine B assay relative to control; conditions: SNB-75, 48 h, read-out: Activity
ACHN = assay: Cytotoxicity against human ACHN cells assessed as cell growth at 10 uM incubated for 48 hrs by sulforhodamine B assay relative to control; conditions: read-out: Activity
MOLT-4 = assay: Cytotoxicity against human MOLT4 cells assessed as cell growth at 10 uM incubated for 48 hrs by sulforhodamine B assay relative to control; conditions: MOLT-4, 48 h, read-out: Activity
SF-268 [3] = assay: Cytotoxicity against human SF268 cells incubated for 48 hrs by sulforhodamine B assay; conditions: SF-268, 48 h
NCI-H322M = assay: Cytotoxicity against human NCI-H322M cells assessed as cell growth at 10 uM incubated for 48 hrs by sulforhodamine B assay relative to control; conditions: read-out: Activity
Malme-3M = assay: Cytotoxicity against human MALME-3M cells assessed as cell growth at 1 uM incubated for 48 hrs by sulforhodamine B assay relative to control; conditions: read-out: Activity
SF-268 [4] = assay: Cytotoxicity against human SF268 cells assessed as cell growth at 0.1 uM incubated for 48 hrs by sulforhodamine B assay relative to control; conditions: SF-268, 48 h, read-out: Activity
HOP-62 [5] = assay: Cytotoxicity against human HOP62 cells assessed as cell growth at 0.1 uM incubated for 48 hrs by sulforhodamine B assay relative to control; conditions: HOP-62, 48 h, read-out: Activity
RPMI-8226 [6] = assay: Cytotoxicity against human RPMI8226 cells assessed as cell growth at 10 uM incubated for 48 hrs by sulforhodamine B assay relative to control; conditions: RPMI-8226, 48 h, read-out: Activity
EKVX = assay: Cytotoxicity against human EKVX cells assessed as cell growth at 100 uM incubated for 48 hrs by sulforhodamine B assay relative to control; conditions: read-out: Activity
UO-31 = assay: Cytotoxicity against human UO31 cells assessed as cell growth at 1 uM incubated for 48 hrs by sulforhodamine B assay relative to control; conditions: UO-31, 48 h, read-out: Activity
Paracentrotus lividus = assay: Antimitotic activity against Paracentrotus lividus embryo assessed as cleavage arrest measured at 5.5 hrs post fertilization by light microscopy
Method in brief: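 Sea urchin eggs were fertilized with diluted sperm and cultured at room temperature in filtered seawater with paddle agitation (60 rpm), at up to 2000 embryos/mL. The effective threshold concentration causing cleavage alteration, death before hatching or full mitotic arrest was scored in duplicate.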

Hs-578T = assay: Cytotoxicity against human Hs 578T cells assessed as cell growth at 0.1 uM incubated for 48 hrs by sulforhodamine B assay relative to control; conditions: read-out: Activity
MDA-MB-231 = assay: Cytotoxicity against human MDA-MB-231 cells assessed as cell growth at 0.1 uM incubated for 48 hrs by sulforhodamine B assay relative to control; conditions: MDA-MB-231, 48 h, read-out: Activity
OVCAR-5 = assay: Cytotoxicity against human OVCAR5 cells assessed as cell growth at 1 uM incubated for 48 hrs by sulforhodamine B assay relative to control; conditions: OVCAR-5, 48 h, read-out: Activity
SK-MEL-5 = assay: Cytotoxicity against human SK-MEL-5 cells assessed as cell growth at 100 uM incubated for 48 hrs by sulforhodamine B assay relative to control; conditions: SK-MEL-5, 48 h, read-out: Activity
SF-539 = assay: Cytotoxicity against human SF539 cells assessed as cell growth at 1 uM incubated for 48 hrs by sulforhodamine B assay relative to control; conditions: SF-539, 48 h, read-out: Activity
RPMI-8226 [7] = assay: Cytotoxicity against human RPMI8226 cells assessed as cell growth at 0.01 uM incubated for 48 hrs by sulforhodamine B assay relative to control; conditions: RPMI-8226, 48 h, read-out: Activity
TK-10 = assay: Cytotoxicity against human TK10 cells assessed as cell growth at 1 uM incubated for 48 hrs by sulforhodamine B assay relative to control; conditions: TK-10, 48 h, read-out: Activity
HCC 2998 = assay: Cytotoxicity against human HCC2998 cells assessed as cell growth at 0.01 uM incubated for 48 hrs by sulforhodamine B assay relative to control; conditions: HCC 2998, 48 h, read-out: Activity
HT-29 = assay: Cytotoxicity against human HT-29 cells assessed as cell growth at 100 uM incubated for 48 hrs by sulforhodamine B assay relative to control; conditions: HT-29, 48 h, read-out: Activity
786-0 = assay: Cytotoxicity against human 786-0 cells assessed as cell growth at 100 uM incubated for 48 hrs by sulforhodamine B assay relative to control; conditions: 786-0, 48 h, read-out: Activity
KM12 [8] = assay: Cytotoxicity against human KM12 cells assessed as cell growth at 100 uM incubated for 48 hrs by sulforhodamine B assay relative to control; conditions: KM12, 48 h, read-out: Activity
SN12C = assay: Cytotoxicity against human SN12C cells assessed as cell growth at 0.1 uM incubated for 48 hrs by sulforhodamine B assay relative to control; conditions: read-out: Activity
[9] = read-out: LC50 (the source's name)
[10] = read-out: pLC50 (the source's name) (converted)

Q: For `COc1ccc(-c2nocc2-c2cc(OC)c(OC)c(OC)c2)cc1`, which GI50 (SK-MEL-28; read-out: GI50) is on record?
A: 4.96 µM

Q: What about the CC50 (SK-MEL-28; [9]) of the same compound?
A: > 100 µM

Q: What about the TGI (SK-MEL-28; read-out: TGI) of the same compound?
A: 80.8 µM

Q: And the GI50 (SK-MEL-28; read-out: pGI50 (converted))?
A: 5.01 µM

Q: What about the CC50 (SK-MEL-28; [10]) of the same compound?
A: > 100 µM

Q: And the TGI (SK-MEL-28; read-out: pTGI (converted))?
A: 81.3 µM

Q: And the growth at 1 µM (HOP-62 [1])?
A: 39%

Q: What about the growth at 0.1 µM (SK-MEL-2) of the same compound?
A: 39%

Q: What about the growth at 0.1 µM (M14) of the same compound?
A: 41%

Q: And the GI50 (KM12 [2]; read-out: GI50)?
A: 0.0433 µM

Q: And the CC50 (KM12 [2]; [9])?
A: > 100 µM

Q: And the TGI (KM12 [2]; read-out: TGI)?
A: 13.1 µM

Q: And the GI50 (KM12 [2]; read-out: pGI50 (converted))?
A: 0.0437 µM

Q: And the CC50 (KM12 [2]; [10])?
A: > 100 µM

Q: And the TGI (KM12 [2]; read-out: pTGI (converted))?
A: 13.2 µM

Q: What about the growth at 0.1 µM (RXF 393) of the same compound?
A: 86%

Q: And the GI50 (A498; read-out: GI50)?
A: 0.0336 µM

Q: And the LC50 (A498; read-out: LC50)?
A: > 100 µM

Q: What about the TGI (A498; read-out: TGI) of the same compound?
A: 0.816 µM

Q: And the GI50 (A498; read-out: pGI50 (converted))?
A: 0.0339 µM

Q: What about the LC50 (A498; read-out: pLC50 (converted)) of the same compound?
A: > 100 µM

Q: And the TGI (A498; read-out: pTGI (converted))?
A: 0.813 µM

Q: What about the growth at 10 µM (SNB-75) of the same compound?
A: 19%

Q: What about the growth at 10 µM (ACHN) of the same compound?
A: 29%

Q: What about the growth at 10 µM (MOLT-4) of the same compound?
A: 26%

Q: What about the GI50 (SF-268 [3]; read-out: GI50) of the same compound?
A: 0.549 µM

Q: What about the LC50 (SF-268 [3]; read-out: LC50) of the same compound?
A: > 100 µM

Q: And the TGI (SF-268 [3]; read-out: TGI)?
A: > 100 µM

Q: And the GI50 (SF-268 [3]; read-out: pGI50 (converted))?
A: 0.55 µM

Q: What about the LC50 (SF-268 [3]; read-out: pLC50 (converted)) of the same compound?
A: > 100 µM

Q: What about the TGI (SF-268 [3]; read-out: pTGI) of the same compound?
A: > 100 µM

Q: And the growth at 10 µM (NCI-H322M)?
A: 35%

Q: What about the growth at 1 µM (Malme-3M) of the same compound?
A: 46%

Q: What about the growth at 0.1 µM (SF-268 [4]) of the same compound?
A: 63%

Q: What about the growth at 0.1 µM (HOP-62 [5]) of the same compound?
A: 58%

Q: What about the growth at 10 µM (RPMI-8226 [6]) of the same compound?
A: 16%

Q: What about the growth at 100 µM (EKVX) of the same compound?
A: 7%

Q: And the growth at 1 µM (UO-31)?
A: 43%

Q: And the EC (Paracentrotus lividus)?
A: 0.1 µM

Q: And the growth at 0.1 µM (Hs-578T)?
A: 77%

Q: What about the growth at 0.1 µM (MDA-MB-231) of the same compound?
A: 72%

Q: And the growth at 1 µM (OVCAR-5)?
A: 53%

Q: What about the growth at 100 µM (SK-MEL-5) of the same compound?
A: -99%

Q: What about the growth at 1 µM (SF-539) of the same compound?
A: 1%

Q: And the growth at 0.01 µM (RPMI-8226 [7])?
A: 100%

Q: And the growth at 1 µM (TK-10)?
A: 21%

Q: And the growth at 0.01 µM (HCC 2998)?
A: 97%

Q: And the growth at 100 µM (HT-29)?
A: -36%

Q: What about the growth at 100 µM (786-0) of the same compound?
A: -17%

Q: And the growth at 100 µM (KM12 [8])?
A: -45%

Q: What about the growth at 0.1 µM (SN12C) of the same compound?
A: 88%

From ChEMBL document CHEMBL4145521, “Regioselective synthesis of 3,4-diaryl-5-unsubstituted isoxazoles, analogues of natural cytostatic combretastatin A4” (Eur J Med Chem, 2018)
